# Measured values published in paper PMC4767718 (Drugs in R&D, 2015).
# Where two headings read alike, the source gives them in different places.
# Experiments:
# [1] = cited from earlier work
# [2] = assay type: in vivo, human; conditions: single 50 mg ECT; for half-life: human, plasma, oral, 50 mg, Mean t½ (SD)
# How it was run: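 Randomized two-way crossover on day 1 of cycles 1 and 2. Fasted arm: ~10 h overnight fast. Fed arm: high-fat meal (54 g fat, 1036 calories) ~30 min predose, ≥75 % eaten. Tablet taken with 240 mL water, then no food for 4 h. Non-compartmental parameters. Ratio 90 % CIs from ANOVA on log data (patient random effect).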
# [3] = Safety: drug-related adverse events graded by NCI-CTCAE version 3.0; assay type: in vivo, human
# How it was run: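 Adverse events monitored throughout and graded by NCI-CTCAE v3.0, alongside regular hematology, clinical chemistry, vital signs and ECOG status. Single oral dose on day 1 of cycles 1–2. Then 40 mg twice daily on days 3–9 (50 mg allowed in cycle 2), followed by 14-day rest. Afterwards, 40 or 50 mg twice daily on days 1–7 of 21-day cycles.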
# [4] = tested on: advanced solid tumors; experiment: Tumor response by RECIST version 1.1; assay type: in vivo, human
# How it was run: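 RECIST 1.1 response assessed at baseline, end of cycles 2, 4 and 6, then every 3 cycles (9 weeks) until progression. Oral dosing 40 mg twice daily on days 3–9 of cycles 1–2 (escalation to 50 mg allowed in cycle 2). Afterwards, 40 or 50 mg twice daily on days 1–7 of 21-day cycles.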
# [5] = acidic pH / acidic solution; cited from earlier work
# [6] = dose range of 5–200 mg/day; earlier trials, no reference given; cited from earlier work
# [7] = 24 patients, during the first two cycles
# [8] = N = 24, all alisertib treatments
smiles,measurement,setting,value
CS(=O)(=O)CCNCc1ccc(-c2ccc3ncnc(Nc4ccc(OCc5cccc(F)c5)c(Cl)c4)c3c2)o1 [Lapatinib],AUC increase when administered with food,[1]; low-fat meal,approximately three
Cc1nc(Nc2ncc(C(=O)Nc3c(C)cccc3Cl)s2)cc(N2CCN(CCO)CC2)n1 [dasatinib],Increase in the mean AUC after a high-fat meal,[1]; 100 mg dose following a high-fat meal (30 min),14%
COc1cc(Nc2ncc3c(n2)-c2ccc(Cl)cc2C(c2c(F)cccc2OC)=NC3)ccc1C(=O)O [Alisertib],half-life,"[2]; fasted state, n = 11",16.7 h
same,half-life,"[2]; fed state, n = 14",14.9 h
same,"AUCtlast geometric mean ratio, fed versus fasted (90 % CI)",[2],1.04 (0.80–1.34)
same,"Cmax geometric mean ratio, fed versus fasted (90 % CI)",[2],0.84 (0.66–1.06)
same,Decrease in geometric mean Cmax after high-fat meal compared with fasted,[2],16%
same,"AUCinf geometric mean ratio, fed versus fasted (90 % CI)",[2]; n = 11,0.94 (0.68–1.32)
same,"AUCinf geometric mean ratio, fed versus fasted (90 % CI)","[2]; n = 11, listed as alisertib",0.94
same,Geometric mean Cmax under fed conditions as % of that under fasted conditions,[2]; 90 % CI 66–106,84%
same,Geometric mean AUCinf under fed conditions as % of that under fasted conditions,[2]; 90 % CI 68–132 %,94%
same,Discontinuation of treatment due to AEs,[3]; 24 patients,No patient discontinued treatment due to AEs
same,Patients reporting at least one drug-related AE,[3]; 24 patients,96%
same,Patients with AEs considered serious and related to alisertib,[3]; 24 patients,13%
same,Patients with drug-related grade 3/4 leukopenia,[3]; 24 patients,38%
same,Patients with drug-related grade 3/4 neutropenia,[3]; 24 patients,50%
same,Patients with drug-related grade 3/4 thrombocytopenia,[3]; 24 patients,21%
same,Patients with drug-related grade 3 or higher AEs,[3]; 24 patients,67%
same,Patients with drug-related alopecia,"[3]; 24 patients, any grade",50%
same,Patients with drug-related diarrhea,"[3]; 24 patients, any grade",25%
same,Patients with drug-related fatigue,"[3]; 24 patients, any grade",21%
same,Patients with drug-related nausea,"[3]; 24 patients, any grade",21%
same,Serious related grade 3/4 febrile neutropenia,[3]; [7],2 n
same,Serious related grade 3 neutropenia,[3]; [7],1 n
same,"Drug-related AST increased, all grades",[3]; [8],3 (13) n (%)
same,"Drug-related AST increased, grade ≥3",[3]; [8],0 n (%)
same,"Drug-related alopecia, all grades",[3]; [8],12 (50) n (%)
same,"Drug-related alopecia, grade ≥3",[3]; [8],0 n (%)
same,"Drug-related anemia, all grades",[3]; [8],7 (29) n (%)
same,"Drug-related anemia, grade ≥3",[3]; [8],3 (13) n (%)
same,"Drug-related anorexia, all grades",[3]; [8],4 (17) n (%)
same,"Drug-related anorexia, grade ≥3",[3]; [8],0 n (%)
same,"Drug-related diarrhea, all grades",[3]; [8],6 (25) n (%)
same,"Drug-related diarrhea, grade ≥3",[3]; [8],1 (4) n (%)
same,"Drug-related fatigue, all grades",[3]; [8],5 (21) n (%)
same,"Drug-related fatigue, grade ≥3",[3]; [8],1 (4) n (%)
same,"Drug-related febrile neutropenia, all grades",[3]; [8],2 (8) n (%)
same,"Drug-related febrile neutropenia, grade ≥3",[3]; [8],2 (8) n (%)
same,"Drug-related leukopenia, all grades",[3]; [8],13 (54) n (%)
same,"Drug-related leukopenia, grade ≥3",[3]; [8],9 (38) n (%)
same,"Drug-related nausea, all grades",[3]; [8],5 (21) n (%)
same,"Drug-related nausea, grade ≥3",[3]; [8],0 n (%)
same,"Drug-related neutropenia, all grades",[3]; [8],17 (71) n (%)
same,"Drug-related neutropenia, grade ≥3",[3]; [8],12 (50) n (%)
same,"Drug-related stomatitis, all grades",[3]; [8],4 (17) n (%)
same,"Drug-related stomatitis, grade ≥3",[3]; [8],0 n (%)
same,"Drug-related thrombocytopenia, all grades",[3]; [8],7 (29) n (%)
same,"Drug-related thrombocytopenia, grade ≥3",[3]; [8],5 (21) n (%)
same,Patients with best response of stable disease,"[4]; 24 patients evaluable, alisertib 40 to 50 mg twice daily",50%
same,Patients with stable disease lasting more than 3 months,[4]; of 12 patients with stable disease,seven
same,Solubility,[5],reduced
same,"Pharmacokinetics, dose linearity",[6],linear
COc1cc2ncnc(Nc3ccc(F)c(Cl)c3)c2cc1OCCCN1CCOCC1 [gefitinib],Effect of food on systemic exposure,[1],unaffected by food
C#Cc1cccc(Nc2ncnc3cc(OCCOC)c(OCCOC)cc23)c1 [erlotinib],Change of systemic exposure under fed compared with fasted conditions,[1]; single-dose crossover study,approximately doubled
